Experimental data reported in ChEMBL document CHEMBL5113516, “2-(Fluoromethoxy)-4'-(S-methanesulfonimidoyl)-1,1'-biphenyl (UCM-1306), an Orally Bioavailable Positive Allosteric Modulator of the Human Dopamine D1 Receptor for Parkinson's Disease” (J Med Chem, 2022).
Active and inactive are the calls of the source. The rule behind the calls is not given here.

Columns and labels:
[1] = target: D(1A) dopamine receptor (Homo sapiens) (UniProt P21728); test: Positive allosteric modulation of D1R expressed in human SK-N-MC cells assessed as potentiation of DA-induced cAMP production pretreated with compound for 15 mins followed by dopamine addition measured after 15 mins by HTRF assay relative to control; type: functional, cell-based; conditions: dose 0.1-10 µM, time 30.0 min
Chain of D(1A) dopamine receptor (Homo sapiens) (P21728 whole entry): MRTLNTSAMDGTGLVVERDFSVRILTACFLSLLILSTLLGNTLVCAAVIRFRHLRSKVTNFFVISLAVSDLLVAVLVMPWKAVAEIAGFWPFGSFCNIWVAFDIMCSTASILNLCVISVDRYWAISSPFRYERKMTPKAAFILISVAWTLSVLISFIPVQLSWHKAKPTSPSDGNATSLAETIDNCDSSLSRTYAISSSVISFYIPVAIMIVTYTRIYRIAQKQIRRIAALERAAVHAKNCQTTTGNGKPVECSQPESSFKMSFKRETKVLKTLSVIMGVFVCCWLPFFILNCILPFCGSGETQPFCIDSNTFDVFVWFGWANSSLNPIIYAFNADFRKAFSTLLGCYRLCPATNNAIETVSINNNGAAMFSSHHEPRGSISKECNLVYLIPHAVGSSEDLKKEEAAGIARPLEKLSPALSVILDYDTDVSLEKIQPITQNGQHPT
Summary of the method: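 Human SK-N-MC neuroblastoma cells with endogenous D1R, seeded at 1×10^4 cells/well in Opti-MEM with 500 μM IBMX. Preincubated with 10 μM compound for 15 min at 25 °C, then dopamine concentration–response for 15 min at 25 °C. Lysed and cAMP read by HTRF. Change in dopamine Emax used; >20% potentiation taken as a potential PAM.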

Mus musculus [2] = test: Cognitive enhancing effect in C57BL/6J mouse assessed as ratio of novel to familiar at 1 mg/kg, ip by novel object recognition test; type: functional, organism-based; conditions: time 24-96 hrs
Summary of the method: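 Three-month-old male C57BL/6J mice, 8 per condition. After 5 min habituation to an empty 40 cm open field, given 1 mg/kg ip or vehicle (0.9% NaCl). 20 min later, 10 min acquisition with two identical objects. Later 10 min test sessions at 24 and 96 h. Nose/forepaw exploration scored. Discrimination ratio = (novel − familiar)/total exploration time.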

Mus musculus [3] = test: Anti-parkinson activity in reserpine induced C57BL/6 mouse model assessed as decrease in locomotion at 100 to 400 mg/kg, ip measured for 60 mins; type: functional, organism-based; conditions: dose 100-400 mg/kg
Summary of the method: (§1)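 Male C57BL/6 mice (22–25 g), n = 10/group, given reserpine 2.5 mg/kg sc (DMSO/saline). 20 h later dosed with vehicle or 30 mg/kg po (5% NMP + 5% solutol HS-15 + 90% saline), and/or L-DOPA 100 or 400 mg/kg ip plus carbidopa 100 mg/kg ip 30 min before recording. Placed in cage 15 min after the po dose. Total distance travelled over 60 min by video tracking.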

[4] = Toxicity in cocaine-induced hyperactive C57BL/6 mouse model assessed as hyperlocomotion at 1 mg/kg, ip pretreated for 15 mins followed by cocaine addition measured after 15 mins; type: organism-based; conditions: in vivo, 0.5 h, time 30 min
Summary of the method: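 Three-month-old male C57BL/6J mice, 8 per group, habituated to injections for 5 days. Given 1 mg/kg ip in sterile saline (20 mL/kg) 15 min before cocaine 20 mg/kg sc. Placed in a 50 cm open field 5 min after cocaine. Horizontal locomotion (total distance, cm) video-tracked in 2 min blocks over 30 min.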

[5] = Ratio of drug concentration in brain to plasma in BALB/c mouse plasma at 5 mg/kg, po administered as single dose measured 0.5 to 4 hrs; type: ADME, organism-based; conditions: time 0.5-4 hrs
Summary of the method: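 Male BALB/c mice given a single oral dose of 5 mg/kg. Plasma, brain and CSF levels measured over time. Brain-to-plasma concentration ratios calculated between 0.5 and 4 h.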

Mus musculus [6] = test: Anti-parkinson activity in reserpine induced C57BL/6 mouse model assessed as decrease in locomotion at 30 mg/kg, po measured for 60 mins; type: functional, organism-based; summary of the method: as §1
[7] = filed as positive allosteric modulator

Row | SMILES | Emax [1] [%] | further results
1 | O=Cc1ccc(-c2ccccc2OC(F)F)cc1 |  | Emax [1, 7]: 45%
2 | CC(=O)c1ccc(-c2ccccc2OCF)cc1 | 11 | 
3 | O=Cc1ccc(-c2cccc(OC(F)F)c2)cc1 | 37 | 
4 | O=Cc1ccc(-c2ccc(OC(F)F)cc2)cc1 | 35 | 
5 | O=Cc1ccc(-c2ccccc2SC(F)F)cc1 |  | Emax [1, 7]: 44%
6 | CS(=N)(=O)c1ccc(-c2ccccc2OCF)c(Cl)c1 (centres undefined) | 20 | 
7 | COC(=O)c1ccc(-c2ccccc2OCF)cc1 | 28 | 
8 | O=Cc1ccc(-c2ccccc2SCF)cc1 | 14 | 
9 | O=Cc1ccc(-c2cccc(OCF)c2)cc1 | 25 | 
10 | NC(=O)c1ccc(-c2ccccc2OCF)cc1 | 16 | 
11 | C[S+]([O-])c1ccc(-c2ccccc2OCF)cc1 (racemic) |  | Emax [1, 7]: 60%
12 | O=Cc1cccc(-c2ccccc2OC(F)F)c1 | 12 | 
13 | CS(=N)(=O)c1ccc(-c2ccccc2OCF)cc1 (racemic) |  | Activity (Mus musculus [2]): Active; Activity (Mus musculus [3]): Active; Activity [4]: Non-Toxic; Emax [1, 7]: 55%; Kp [5]: 0.55; Activity (Mus musculus [6]): Active
14 | CN=S(C)(=O)c1ccc(-c2ccccc2OCF)cc1 (centres undefined) | 30 | 
15 | CC[S+]([O-])c1ccc(-c2ccccc2OCF)cc1 (centres undefined) | 16 | 
16 | CCS(=N)(=O)c1ccc(-c2ccccc2OCF)cc1 (centres undefined) |  | Emax [1, 7]: 54%
17 | NS(=O)(=O)c1ccc(-c2ccccc2OCF)cc1 | 31 | 
18 | CS(=N)(=O)c1ccc(-c2ccccc2OCF)cc1Cl (centres undefined) | 12 | 
19 | O=Cc1cccc(-c2ccccc2OCF)c1 | 23 | 
20 | CS(=N)(=O)c1ccc(-c2ncccc2OCF)cc1 (centres undefined) | 1 | 
21 | CNS(=O)(=O)c1ccc(-c2ccccc2OCF)cc1 | 38 | 
22 | O=Cc1ccc(-c2ccc(OCF)cc2)cc1 | 29 | 
23 | O=C(O)c1ccc(-c2ccccc2OCF)cc1 | 7 | 
24 | N[C@@H](Cc1ccc(O)c(O)c1)C(=O)O |  | Activity (Mus musculus [3]): Active
